Laboratory results reported in ChEMBL document CHEMBL3632529, “1,2,3-Triazole pharmacophore-based benzofused nitrogen/sulfur heterocycles with potential anti-Moraxella catarrhalis activity” (2015).
Values after ≈ are worked out from the molar mass of the structure shown.

Assays:
Format in all cases: functional
Staphylococcus aureus = test: Antibacterial activity against Staphylococcus aureus ATCC 29213 after overnight incubation by broth microdilution method
In short: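 Colonies were grown on Mueller Hinton agar and suspended directly to give 5 × 10⁴ cfu/well. MIC was by CLSI broth microdilution with double dilutions of compound and azithromycin as the reference. Read-out was visual after overnight incubation at 37 °C in ambient air.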

Streptococcus pneumoniae = test: Antibacterial activity against Streptococcus pneumoniae ATCC 49619 after overnight incubation by broth microdilution method
In short: (§1)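 Streptococci were grown on Mueller-Hinton agar with 5% sheep blood. CLSI broth microdilution MIC used double dilutions, with azithromycin as the reference. The test medium was modified by substituting 5% horse serum for lysed horse blood. Direct colony suspension inocula gave 5 × 10⁴ cfu/well. Growth was read visually after overnight incubation at 37 °C in ambient air.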

Streptococcus pyogenes = test: Antibacterial activity against Streptococcus pyogenes ATCC 700294 after overnight incubation by broth microdilution method; in short: as §1
Escherichia coli = test: Antibacterial activity against Escherichia coli ATCC 25922 after overnight incubation by broth microdilution method
In short: (§2)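 MIC per CLSI standard broth microdilution, with azithromycin as the reference antibiotic. Compounds were tested as double dilutions. Inocula were made by direct colony suspension at 5 × 10⁴ cfu/well. MIC was read visually after overnight incubation at 37 °C in ambient air.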

Moraxella catarrhalis = test: Antibacterial activity against Moraxella catarrhalis ATCC 23246 after overnight incubation by broth microdilution method; in short: as §2
Haemophilus influenzae = test: Antibacterial activity against Haemophilus influenzae ATCC 49247 after overnight incubation by broth microdilution method
In short: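 Bacteria were grown on Mueller Hinton chocolate agar. MIC was then determined by CLSI broth microdilution, with azithromycin as the reference and compounds as double dilutions. Inocula were prepared by direct colony suspension at 5 × 10⁴ cfu/well. Plates were read visually after overnight incubation at 37 °C in ambient air.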

CC[C@H]1OC(=O)[C@H](C)[C@@H](O[C@H]2C[C@@](C)(OC)[C@@H](O)[C@H](C)O2)[C@H](C)[C@@H](O[C@@H]2O[C@H](C)C[C@H](N(C)C)[C@H]2O)[C@](C)(O)C[C@@H](C)CN(C)[C@H](C)[C@@H](O)[C@]1(C)O [AZITHROMYCIN]
MIC (Staphylococcus aureus): 2 µg/mL (≈ 2.67 µM)
MIC (Streptococcus pneumoniae): 0.25 µg/mL (≈ 0.334 µM)
MIC (Streptococcus pyogenes): 0.125 µg/mL (≈ 0.167 µM)
MIC (Escherichia coli): 8 µg/mL (≈ 10.7 µM)
MIC (Moraxella catarrhalis): 0.25 µg/mL (≈ 0.334 µM)
MIC (Haemophilus influenzae): 2 µg/mL (≈ 2.67 µM)

FC(F)(F)c1ccc(-n2cc(Cn3cnc4ccccc43)nn2)cc1
MIC (Staphylococcus aureus): > 128 µg/mL
MIC (Streptococcus pneumoniae): > 128 µg/mL
MIC (Streptococcus pyogenes): > 128 µg/mL
MIC (Escherichia coli): > 128 µg/mL
MIC (Moraxella catarrhalis): 16 µg/mL (≈ 46.6 µM)
MIC (Haemophilus influenzae): > 128 µg/mL

Cc1ccc2nc(-c3ccc(NCc4cn(Cc5cc(=O)oc6cc(O)ccc56)nn4)cc3)sc2c1
MIC (Staphylococcus aureus): > 128 µg/mL
MIC (Streptococcus pneumoniae): > 128 µg/mL
MIC (Streptococcus pyogenes): > 128 µg/mL
MIC (Escherichia coli): > 128 µg/mL
MIC (Haemophilus influenzae): > 128 µg/mL

Cc1ccc2nc(-c3ccc(NCc4cn(-c5ccc(Cl)cc5)nn4)cc3)sc2c1
MIC (Staphylococcus aureus): > 128 µg/mL
MIC (Streptococcus pneumoniae): > 128 µg/mL
MIC (Streptococcus pyogenes): > 128 µg/mL
MIC (Escherichia coli): > 128 µg/mL
MIC (Moraxella catarrhalis): 64 µg/mL (≈ 148 µM)
MIC (Haemophilus influenzae): > 128 µg/mL

Cc1ccc2nc(-c3ccc(NCc4cn(-c5ccc(F)cc5)nn4)cc3)sc2c1
MIC (Staphylococcus aureus): > 128 µg/mL
MIC (Streptococcus pneumoniae): > 128 µg/mL
MIC (Streptococcus pyogenes): > 128 µg/mL
MIC (Escherichia coli): > 128 µg/mL
MIC (Moraxella catarrhalis): 128 µg/mL (≈ 308 µM)
MIC (Haemophilus influenzae): > 128 µg/mL

Fc1ccccc1-n1cc(Cn2cnc3ccccc32)nn1
MIC (Staphylococcus aureus): > 128 µg/mL
MIC (Streptococcus pneumoniae): > 128 µg/mL
MIC (Streptococcus pyogenes): > 128 µg/mL
MIC (Escherichia coli): > 128 µg/mL
MIC (Moraxella catarrhalis): 128 µg/mL (≈ 436 µM)
MIC (Haemophilus influenzae): > 128 µg/mL

Cc1nc2ccccc2n1Cc1cn(-c2ccc(C(F)(F)F)cc2)nn1
MIC (Staphylococcus aureus): > 128 µg/mL
MIC (Streptococcus pneumoniae): > 128 µg/mL
MIC (Streptococcus pyogenes): > 128 µg/mL
MIC (Escherichia coli): > 128 µg/mL
MIC (Moraxella catarrhalis): 64 µg/mL (≈ 179 µM)
MIC (Haemophilus influenzae): > 128 µg/mL

Clc1ccc(-n2cc(Cn3cnc4ccccc43)nn2)cc1
MIC (Staphylococcus aureus): > 128 µg/mL
MIC (Streptococcus pneumoniae): > 128 µg/mL
MIC (Streptococcus pyogenes): > 128 µg/mL
MIC (Escherichia coli): > 128 µg/mL
MIC (Moraxella catarrhalis): 0.5 µg/mL (≈ 1.61 µM)
MIC (Haemophilus influenzae): > 128 µg/mL

Clc1cc(Cl)cc(-n2cc(Cn3cnc4ccccc43)nn2)c1
MIC (Staphylococcus aureus): > 128 µg/mL
MIC (Streptococcus pneumoniae): > 128 µg/mL
MIC (Streptococcus pyogenes): > 128 µg/mL
MIC (Escherichia coli): > 128 µg/mL
MIC (Moraxella catarrhalis): 16 µg/mL (≈ 46.5 µM)
MIC (Haemophilus influenzae): > 128 µg/mL

Fc1ccc(-n2cc(Cn3cnc4ccccc43)nn2)cc1
MIC (Staphylococcus aureus): > 128 µg/mL
MIC (Streptococcus pneumoniae): > 128 µg/mL
MIC (Streptococcus pyogenes): > 128 µg/mL
MIC (Escherichia coli): > 128 µg/mL
MIC (Moraxella catarrhalis): 1 µg/mL (≈ 3.41 µM)
MIC (Haemophilus influenzae): > 128 µg/mL
